Data set [1] has as its system Schistosoma mansoni. Kind of data set: Antischistosomal activity against adult Schistosoma mansoni schistosomes incubated for 72 hrs. Format: functional, organism-based.
Data set [2] has as its system Schistosoma mansoni. Kind of data set: Antischistosomal activity against adult Schistosoma mansoni infected NMRI mouse adult infection model assessed as reduction in female worm burden at 400 mg/kg administered as single dose starting from 49 days post infection. The format is functional. Details: scale not given: the % may be the effect or the level left. The method, boiled down: (§1)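 Mice infected subcutaneously with ~100 S. mansoni cercariae (Liberian strain). At day 49 post infection, groups of 4 NMRI mice received a single oral 400 mg/kg dose; 8–10 untreated controls. Total and female worm burden reductions calculated against untreated controls.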

Data set [3] in a line: Selectivity index, ratio of IC50 for rat L6 cells to IC50 for adult Schistosoma mansoni schistosomes. The method, boiled down: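 Ratio of L6 IC50 to adult S. mansoni IC50, both from the assays above.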
The subject of data set [4] is Schistosoma mansoni. The experiment in a line: Antischistosomal activity against adult Schistosoma mansoni infected NMRI mouse adult infection model assessed as reduction in total worm burden at 400 mg/kg administered as single dose starting from 49 days post infection. Details: scale not given: the % may be the effect or the level left. The format is functional. The method in brief: as §1

Data set [5] deals with Schistosoma mansoni. The experiment in a line: Antischistosomal activity against adult Schistosoma mansoni schistosomes incubated for 72 hrs in presence of 120 uM Fe(3)-hemin. Format: functional, organism-based. The method in brief:
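Adult worm motility assay in RPMI 1640 + 5% iFCS at 1.1–30 μg/ml. Fe(III)-hemin held at 120 μM final throughout exposure; hemin stock 1.5 mM in dilute NaOH/PBS pH 7.4. Motility scored, IC50 determined at 72 h. At least three experiments.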

For the next data set, the system named is L6. The experiment in a line: Cytotoxicity against rat L6 cells incubated for […] hrs by Alamar blue assay. Format: cell-based.
The test system of data set [6] is Schistosoma mansoni. The experiment in a line: Antischistosomal activity against Schistosoma mansoni NTS incubated for 72 hrs. Format: functional, organism-based. The method in brief:
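NTS from mechanically transformed cercariae (Liberian strain), 100 per well in Medium 199 + 5% iFCS, penicillin/streptomycin, preincubated 12–24 h at 37°C, 5% CO2. Exposed to 0.37–90 μg/ml (threefold steps) for 72 h. Scored microscopically on a viability scale (death, motility, morphology). DMSO control; duplicates, at least three experiments; IC50 from viability scores.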

The subject of data set [7] is Schistosoma mansoni. The experiment in a line: Antischistosomal activity against adult Schistosoma mansoni infected NMRI mouse juvenile infection model assessed as reduction in female worm burden at 400 mg/kg administered as single dose starting from 21 days post infection. The format is functional. Details: scale not given: the % may be the effect or the level left. The method in brief:
(§2)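 Juvenile model: NMRI mice infected with ~100 cercariae were given a single oral 400 mg/kg dose on day 21 post infection. Dissected four weeks after treatment, worms sexed and counted. Total and female burden reductions calculated against untreated controls.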

In the next data set the test system is HeLa. Kind of data set: Cytotoxicity against human HeLa cells incubated for 48 hrs by resazurin dye reduction assay. Format: cell-based.
For data set [8], the system named is Schistosoma mansoni. Kind of data set: Antischistosomal activity against adult Schistosoma mansoni infected NMRI mouse juvenile infection model assessed as reduction in total worm burden at 400 mg/kg administered as single dose starting from 21 days post infection. Format: functional. Details: scale not given: the % may be the effect or the level left. The method in brief:
as §2

Data set [9] in a line: Selectivity index, ratio of IC50 for human MRC5 cells to IC50 for human HeLa cells. As to conditions: MRC5 cells versus HeLa cells, read-out: Ratio IC50. Format: cell-based.
For the next data set, the system named is MRC5. Kind of data set: Cytotoxicity against human MRC5 cells incubated for 48 hrs by resazurin dye reduction assay. The format is cell-based. To be noted: MRC5, 48 h.

Bounds are passed on as bounds.

For `Cc1ccc(CC23CCC4(C)O[C@]2(C)OO[C@]3(C)O4)cc1`, the IC50 was over 103 µM in the data set on Schistosoma mansoni [1], 13.4 µM with Schistosoma mansoni [5], over 103 µM with L6 and 4.5 µM in the data set with Schistosoma mansoni [6]. In addition, the Activity in the data set with Schistosoma mansoni [2] and with Schistosoma mansoni [4] was 0% in each case. Also, the “Ratio IC50” value in data set [3] is given as over 7.7.
For `C[C@]12OO[C@](C)(OO1)C2C12CC3CC(CC(C3)C1)C2` (some centres not stated), the IC50 with Schistosoma mansoni [1] came out at 0.3 µM; in the data set on HeLa, 0.4 µM; with L6, 1.7 µM; in the data set on MRC5 it was 1.2 µM; in the data set on Schistosoma mansoni [6], 0.1 µM. Further, the Activity in the data set with Schistosoma mansoni [2] was determined as 77.8%; in the data set with Schistosoma mansoni [7] it was 50%; in the data set on Schistosoma mansoni [4] it was 75.4%; in the data set on Schistosoma mansoni [8], 43.1%. Also, the “Ratio IC50” value in data set [3] is on record as 5.7. Besides, the selectivity ratio in data set [9] is 2.
Turning to `COc1ccc([C@]23OO[C@@]4(C)OC(C)(CCC42)O3)cc1`, the IC50 with Schistosoma mansoni [1] is 11.7 µM; in the data set on HeLa it was 6 µM; with L6, 58.3 µM; in the data set on MRC5, 12.4 µM; in the data set on Schistosoma mansoni [6], 14.4 µM. Moreover, the Activity in the data set with Schistosoma mansoni [2] is reported as 82.9%; in the data set on Schistosoma mansoni [7], 27.3%; in the data set with Schistosoma mansoni [4], 82.8%; in the data set on Schistosoma mansoni [8], 18.9%. In addition, the “Ratio IC50” value in data set [3] was found to be 4.9. The selectivity ratio in data set [9] was found to be 2.
Turning to `C[C@H]1[C@H](OC(=O)CCC(=O)O)O[C@@H]2O[C@@]3(C)CC[C@H]4[C@H](C)CC[C@@H]1[C@@]24OO3` [ARTESUNATE], the IC50 in the data set with Schistosoma mansoni [1] came to 38.7 µM; in the data set on HeLa, 3.2 µM; with Schistosoma mansoni [5], 38.7 µM; in the data set with L6, 1.5 µM; in the data set with MRC5, 6.8 µM; with Schistosoma mansoni [6] it was 4.97 µM. The “Ratio IC50” value in data set [3] turned out to be 0.04. Also, the selectivity ratio in data set [9] stood at 2.

For the origin of these results see ChEMBL document CHEMBL2169849, “Identification of antischistosomal leads by evaluating bridged 1,2,4,5-tetraoxanes, alphaperoxides, and tricyclic monoperoxides” (J Med Chem, 2012).
